Reference: ChEMBL document CHEMBL4706641, “Novel Carboline Fungal Histone Deacetylase (HDAC) Inhibitors for Combinational Treatment of Azole-Resistant Candidiasis” (J Med Chem, 2021)
In brackets after ≈: the same amount, converted by molar mass.

Tests used:
[1] = tested on: Candida albicans; assay: Antifungal activity against Candida albicans 9172 incubated for 48 hrs by microdilution assay; format: functional
How it was run: (§1)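 Checkerboard broth microdilution per CLSI M27-A3 (modified), clinical Candida isolates. Exponential cells in RPMI 1640 (MOPS-buffered) at 10³ cells/mL; fluconazole 0.25–64 μg/mL crossed with test compound 2–64 μg/mL (final). 48 h at 35 °C; OD630 read with background subtracted. MIC80 = 80% growth inhibition; FICI ≤0.5 synergy, >4 antagonism.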

[2] = tested on: Candida albicans; assay: Antifungal activity against Candida albicans 9884 incubated for 48 hrs by microdilution assay; format: functional; how it was run: as §1
[3] = tested on: Candida albicans; assay: Antifungal activity against Candida albicans 10061 incubated for 48 hrs by microdilution assay; format: functional; how it was run: as §1
[4] = tested on: Candida albicans; assay: Antifungal activity against Candida albicans 4108 incubated for 48 hrs by microdilution assay; format: functional; how it was run: as §1
[5] = tested on: Pichia kudriavzevii; assay: Antifungal activity against Candida krusei 10153 incubated for 48 hrs by microdilution assay; format: functional; how it was run: as §1
[6] = tested on: Candida albicans; assay: Synergistic antifungal activity against Candida albicans 9172 incubated for 48 hrs in presence of fluconazole by microdilution assay; format: functional; how it was run: as §1
[7] = tested on: Candida albicans; assay: Synergistic antifungal activity against Candida albicans 9884 incubated for 48 hrs in presence of fluconazole by microdilution assay; format: functional; how it was run: as §1
[8] = tested on: Candida albicans; assay: Synergistic antifungal activity against Candida albicans 10061 incubated for 48 hrs in presence of fluconazole by microdilution assay; format: functional; how it was run: as §1
[9] = tested on: Candida albicans; assay: Synergistic antifungal activity against Candida albicans 4108 incubated for 48 hrs in presence of fluconazole by microdilution assay; format: functional; how it was run: as §1
[10] = tested on: Pichia kudriavzevii; assay: Synergistic antifungal activity against Candida krusei 10153 incubated for 48 hrs in presence of fluconazole by microdilution assay; format: functional; how it was run: as §1
[11] = tested on: Candida albicans; assay: Synergistic antifungal activity against Candida albicans 9172 assessed as fluconazole MIC incubated for 48 hrs in presence of fluconazole by microdilution assay (reference value: fluconazole alone MIC = >[…] ug/ml); format: functional
[12] = tested on: Candida albicans; assay: Synergistic antifungal activity against Candida albicans 9884 assessed as fluconazole MIC incubated for 48 hrs in presence of fluconazole by microdilution assay (reference value: fluconazole alone MIC = >[…] ug/ml); format: functional
[13] = tested on: Candida albicans; assay: Synergistic antifungal activity against Candida albicans 10061 assessed as fluconazole MIC incubated for 48 hrs in presence of fluconazole by microdilution assay (reference value: fluconazole alone MIC = >[…] ug/ml); format: functional
[14] = tested on: Candida albicans; assay: Synergistic antifungal activity against Candida albicans 4108 assessed as fluconazole MIC incubated for 48 hrs in presence of fluconazole by microdilution assay (reference value: fluconazole alone MIC = >[…] ug/ml); format: functional
[15] = tested on: Pichia kudriavzevii; assay: Synergistic antifungal activity against Candida krusei 10153 assessed as fluconazole MIC incubated for 48 hrs in presence of fluconazole by microdilution assay (reference value: fluconazole alone MIC = […] ug/ml); format: functional
[16] = tested on: Candida albicans; assay: Antifungal activity against Candida albicans 0304103 incubated for 48 hrs by microdilution assay; format: functional; how it was run: as §1
[17] = tested on: Candida albicans; assay: Synergistic antifungal activity against Candida albicans 0304103 incubated for 48 hrs in presence of fluconazole by microdilution assay; format: functional; how it was run: as §1
[18] = tested on: Candida albicans; assay: microbe, parasite or virus in culture; format: functional, 0304103
[19] = tested on: Candida albicans; assay: Synergistic antifungal activity against Candida albicans 0304103 assessed as potentiation of fluconazole antifungal activity by measuring FICI incubated for 48 hrs in presence of fluconazole by checkerboard microdilution assay; format: functional; how it was run: as §1
[20] = tested on: Candida albicans; assay: Synergistic antifungal activity against azole-resistant Candida albicans assessed as potentiation of VRC antifungal activity by measuring VRC incubated for 48 hrs in presence of fluconazole by checkerboard microdilution assay; format: functional
[21] = tested on: Candida albicans; assay: Synergistic antifungal activity against azole-resistant Candida albicans assessed as potentiation of ITC antifungal activity by measuring ITC incubated for 48 hrs in presence of fluconazole by checkerboard microdilution assay; format: functional
[22] = Candida albicans, 0304103, read-out: MIC80
[23] = Candida albicans, 0304103, time 48 hrs, read-out: MIC80

| SMILES | MIC80 [16, 22] | MIC80 [17] | MIC80 [18, 23] | fractional inhibitory concentration index (FICI) [19] | fractional inhibitory concentration index (FICI) [20] | fractional inhibitory concentration index (FICI) [21] | further results |
| --- | --- | --- | --- | --- | --- | --- | --- |
| CN1CCc2c(c3ccccc3n2Cc2ccc(C(=O)NO)cc2)C1 [TUBASTATIN A] | – | – | – | – | – | – | MIC80 [1]: > 64 µg/mL; MIC80 [2]: > 64 µg/mL; MIC80 [3]: > 64 µg/mL; MIC80 [4]: > 64 µg/mL; MIC80 [5]: > 64 µg/mL; MIC80 [6]: 16 µg/mL; MIC80 [7]: 4 µg/mL; MIC80 [8]: 2 µg/mL; MIC80 [9]: 8 µg/mL; MIC80 [10]: 64 µg/mL; MIC80 [11]: 0.5 µg/mL; MIC80 [12]: 1 µg/mL; MIC80 [13]: 0.5 µg/mL; MIC80 [14]: 0.5 µg/mL; MIC80 [15]: 32 µg/mL |
| O=C(Cc1ccc(OCCCn2c3c(c4cc(F)ccc42)CCNC3)cc1)NO | > 64 µg/mL | 2 µg/mL | 2 µg/mL (≈ 5.03 µM) | 0.062 | 0.035 | 0.035 | – |
| O=C(Cc1ccc(OCCCn2c3c(c4c(Cl)cccc42)CCNC3)cc1)NO | > 64 µg/mL | 2 µg/mL | 0.5 µg/mL (≈ 1.21 µM) | 0.039 | 0.035 | 0.035 | – |
| O=C(Cc1ccc(OCCCn2c3c(c4ccc(F)cc42)CCNC3)cc1)NO | > 64 µg/mL | 2 µg/mL | 1 µg/mL (≈ 2.52 µM) | 0.047 | 0.035 | 0.035 | – |
| O=C(CCCCCCC(=O)Nc1ccccc1)NO [VORINOSTAT] | – | – | – | – | – | – | MIC80 [16]: >64 µg/mL; MIC80 ([18]; 48 h): 0.25 µg/mL (≈ 0.946 µM) |
| O=C(Cc1ccc(OCCCn2c3c(c4cc(Br)ccc42)CCNC3)cc1)NO | 64 µg/mL (≈ 140 µM) | 2 µg/mL | 0.25 µg/mL (≈ 0.545 µM) | 0.035 | 0.035 | 0.035 | – |
| O=C(Cc1ccc(OCCCn2c3c(c4c(Br)cccc42)CCNC3)cc1)NO | > 64 µg/mL | 4 µg/mL | 0.25 µg/mL (≈ 0.545 µM) | 0.066 | 0.035 | 0.035 | – |
| O=C(Cc1ccc(OCCCn2c3c(c4ccc(Br)cc42)CCNC3)cc1)NO | > 64 µg/mL | 2 µg/mL | 0.5 µg/mL (≈ 1.09 µM) | 0.039 | 0.035 | 0.035 | – |
